High-throughput results: PubChem, Broad Institute
miR122 inh – miR-122 Renilla sensor signal increase in Huh7, primary screen, miR-122 inhibitor project, cell-based, single point, plate reader | Huh7 miR-122 Renilla luciferase sensor, 48 h; neutral wells = 0, positive control = 100 | activation (reporter increase), % at 12.5 µM | 340,000 compounds, 0.3% hits | AID 602342, 2012;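 active = mean replicate activation score at least 90 and every replicate individually at or above 90; inconclusive = only one of the two criteria met; inactive = neither criterion met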;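 also: higher luciferase means less miR-122 activity so hits act as miR-122 inhibitors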
E-selectin induc – E-selectin induction in HUVECs, primary screen, imaging, HUVEC, immunofluorescence imaging, single point. 260,000 compounds, 0.37% hits. normalized: neutral wells 0, TNF-alpha wells 100. P16581. AID 686992, 2013. activation, % at 7.58 µM;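 active = mean E-selectin-positive cell signal at least 10% of the positive control, reached in at least 60% of replicates, without over 20% cell loss; inconclusive = no rule given, readout overlaps actives, possibly toxicity-flagged; inactive = the rest, including those meeting only one limit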
Target sequence (P16581 whole entry, looked up): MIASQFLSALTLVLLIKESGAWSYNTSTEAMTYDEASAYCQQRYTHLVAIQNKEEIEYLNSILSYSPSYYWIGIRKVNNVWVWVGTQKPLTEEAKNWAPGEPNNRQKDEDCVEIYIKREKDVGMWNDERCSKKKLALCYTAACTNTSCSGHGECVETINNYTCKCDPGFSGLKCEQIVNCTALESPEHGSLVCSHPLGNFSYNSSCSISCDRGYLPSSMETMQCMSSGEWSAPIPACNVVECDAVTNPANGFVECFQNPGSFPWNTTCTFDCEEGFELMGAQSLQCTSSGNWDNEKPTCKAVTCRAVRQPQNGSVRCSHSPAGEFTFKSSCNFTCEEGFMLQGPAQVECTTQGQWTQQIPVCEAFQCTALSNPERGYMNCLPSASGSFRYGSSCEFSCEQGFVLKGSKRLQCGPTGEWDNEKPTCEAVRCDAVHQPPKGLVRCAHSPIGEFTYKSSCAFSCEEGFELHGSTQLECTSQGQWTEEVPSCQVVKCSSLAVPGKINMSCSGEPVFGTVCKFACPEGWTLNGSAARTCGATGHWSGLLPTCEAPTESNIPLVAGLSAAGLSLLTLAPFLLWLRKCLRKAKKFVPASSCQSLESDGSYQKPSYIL
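Material: HUVEC primary endothelial cells; Amount: 3,000 cells per well; Dosing: single concentration; Medium: EGM-2 growth medium on 0.1% gelatin-coated wells; Read-out basis: percent E-selectin-positive cells; Signal: immunofluorescence imaging; Control set: TNF-alpha, DMSO.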
Cneo AK release – Cryptococcus neoformans cell lysis inducers, primary screen, AK release luminescence, single concentration; C. neoformans lysis, adenylate kinase release luminescence, 4 h; normalised: neutral wells 0, clomiphene wells 100; lysis activity, % at 15 µM; 360,000 compounds, 0.2% hits;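 active = mean lysis activity across replicates of at least 80%, whatever share of replicates individually reach that level; inactive = mean lysis activity below 80%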
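Material: C. neoformans cells; Schedule: 4 h static compound exposure, 37 °C, read 1 h post-reagent; Measured by: adenylate kinase release luminescence; Read-out: signal increase indicating cell lysis; Controls: Clomiphene as positive lysis control.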
Ecoli rRNA inh – reduced GFP signal of wild-type E. coli, primary screen, bacterial rRNA inhibitor project, GFP/RFP fluorescence, OD600, single point. E. coli WT GFP vs humanized-ribosome RFP mutants, 24 h; active compounds read low; DMSO median 0, no signal -100. GFP signal change (wild-type ribosome), % (no concentration beside the values). 350,000 compounds, 1.6% hits;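 active = significant combined selectivity score with lowered wild-type GFP, culture density cut under 30%, mutant RFP and density less affected; inactive = any of these conditions unmet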
DENV2 CPE rescue – inhibitors of DENV2 cytopathic effect, primary screen, cell-based, plate reader, single concentration; CPE inhibition, % at 9.99 µM; DENV2-infected cells, cytopathic effect rescue; 350,000 compounds, 1.7% hits; in the data active = CPE inhibition above about 20%, passing the limit was not always enough; inconclusive = no clear call, values can overlap the other calls; tested in BHK-21 cells;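 also: 0% = median of neutral control wells and 100% = median of positive control wells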
The depositor's hits bear a star; ? = inconclusive; · = no result shown; ! = repeats disagree; [ ] = remark or other dose. A selection: hits, their analogues and other compounds. The true share with any hit is near 3.1%.

SMILES	miR122 inh	E-selectin induc	Cneo AK release	Ecoli rRNA inh	DENV2 CPE rescue
C[C@@H]1CN([C@H](C)CO)S(=O)(=O)c2ccc(-c3ccncc3)cc2O[C@H]1CN(C)C(=O)c1ccc2c(c1)OCO2	7[16.7 µM]	0	0	-7	-10
C[C@H]1CN([C@@H](C)CO)C(=O)c2ccccc2-c2ccccc2CO[C@@H]1CN(C)S(=O)(=O)c1cccc(F)c1	·	·	·	-6	·
O=C([C@@H]1[C@@H](CO)[C@@H]2Cn3c(ccc(-c4cccnc4)c3=O)[C@H]1N2CC1CC1)N1CCCCC1	·	0	-1	3	0
CCSCC1COC(c2cccn2Cc2ccc(C)cc2)=N1 (stereo not drawn)	7	·	3	·	·
C[C@H]1CN([C@@H](C)CO)C(=O)c2cccc(NS(=O)(=O)c3ccc(Cl)cc3)c2O[C@@H]1CN(C)S(=O)(=O)c1cn(C)cn1	-4[16.7 µM]	-1	·	-2	·
CCCC#Cc1ccc2c(c1)O[C@@H](CN(C)C(=O)C1CCC1)[C@H](C)CN([C@@H](C)CO)S2(=O)=O	6[16.7 µM]	0	4	-49	0
COc1ccccc1NC(=O)N(C)C[C@@H]1Oc2ncc(C#CCN(C)C)cc2C(=O)N([C@H](C)CO)C[C@@H]1C	3[16.7 µM]	0	0	3	-7
COc1cc(/C=C/C(=O)OCC(=O)Nc2cc(S(=O)(=O)N3CCCCC3)ccc2C)ccc1O	·	·	·	-10	22*
Cc1ccc(CSCC(=O)Nc2ccc3c(c2)OCO3)cc1	31	·	1	-30*	·
Cc1ccccc1CN1CCN(S(=O)(=O)c2ccc(Cl)s2)CC1	-3	290*	0	-6	4
CNC(=O)C[C@@H]1CC[C@@H]2[C@H](COC[C@@H](O)CN2Cc2ccncc2)O1	1[16.7 µM]	0	6	0	25*
CS(=O)(=O)NCCNc1ccc(Cl)cc1[N+](=O)[O-]	·	0	·	-2	·
C[C@@H]1CN([C@@H](C)CO)C(=O)c2cccc(NC(=O)Nc3ccc4c(c3)OCO4)c2O[C@H]1CN(C)Cc1ccc2c(c1)OCO2	41[16.7 µM]	0	-3	-5	22*
COc1ccc(OC)c(S(=O)(=O)Nc2cccc3ccccc23)c1	64	0	2	-25*	-4
C[C@@H]1CN([C@@H](C)CO)C(=O)c2cc(NC(=O)Nc3cccc4ccccc34)ccc2O[C@@H](C)CCCCO[C@@H]1CN(C)C(=O)CCCN(C)C	5[16.7 µM]	1	1	2	-11
CCC(=O)Nc1ccc2c(c1)OC[C@H](C)N(Cc1ccccn1)C[C@@H](C)[C@H](OC)CN(C)C2=O	·	0	55	0	32*
CS(=O)(=O)N(Cc1ccc(C(=O)NN=C2CCCCCC2)cc1)c1ccccc1	-6	1	-3	5	110*
COc1ccc2c3c([nH]c2c1)[C@H](CO)N(C(=O)C1CCCCC1)CC31CCN(C(=O)NC(C)C)CC1	·	0	·	2	29*
COC(=O)C[C@@H]1CC[C@@H]2[C@H](COc3ccc(NC(=O)c4cnccn4)cc3C(=O)N2C)O1	-4[16.7 µM]	0	·	5	·
CCC(=O)N1CC2(C1)[C@H](c1ccccc1)[C@@H](CO)N2CCC(F)(F)F	·	0	·	2	-3
COC/C=C/C1=CC2=CC(=O)C(C)(OC(=O)c3cnc4ccccc4n3)C(=O)C2=CN1C(CO)CO (stereo not drawn)	-5	-1	1	2	31*
C[C@H](CO)N1C[C@H](C)[C@H](CN(C)CC2CCCCC2)OCCCC[C@H](C)Oc2ccc(NC(=O)C3CCCCC3)cc2C1=O	-6[16.7 µM]	2	3	-1	23*
O=C(CC1CC1)N[C@H]1CC[C@@H](CCNS(=O)(=O)c2ccc(Cl)cc2)O[C@H]1CO	·	0	11	-1	3
c1ccc(-n2nnnc2-c2cccc3ccccc23)cc1	116*	1	·	-34	-3
CC(C)Cn1c(SC(C)C(=O)Nc2ccc(N3CCOCC3)cc2)nc2ccccc21 (stereo not drawn)	·	·	·	5	4
SMILES	miR122 inh	E-selectin induc	Cneo AK release	Ecoli rRNA inh	DENV2 CPE rescue
Cc1ccc(N2CC(O)Cn3c2nc2c3c(=O)n(C)c(=O)n2C)cc1 (stereo not drawn)	-2	·	13	1	-5
NC(=O)c1ncn([C@@H]2O[C@H](C(=O)N[C@H](Cc3c[nH]c4ccccc34)C(=O)N3CCN(CC(=O)N4CCCC4)CC3)[C@@H](O)[C@H]2O)n1	·	?	·	13	21*
COC(=O)COc1ccc(S(=O)(=O)N2CCc3ccccc3C2)cc1C	1	·	0	-26*	·
Cc1cccc(-c2ccc([C@@H]3[C@H]4CN(C(=O)CN5CCOCC5)CC(=O)N4[C@H]3CO)cc2)c1	·	1	·	-1	-7
O=C(CCN1C(=O)/C(=C/c2cccs2)SC1=S)Nc1ccccc1O	-3	30*	2	-3	-1
Cc1ccc2c(COC(=O)CNC(=O)c3ccccc3)cc(=O)oc2c1	·	·	·	9	118*
C[C@H]1CCCCO[C@H](CN(C)S(=O)(=O)c2ccc(Cl)cc2)[C@@H](C)CN([C@@H](C)CO)C(=O)c2cc(NS(=O)(=O)c3cccs3)ccc2O1	-4[16.7 µM]	0	89*	-3	?
Cc1ccc(Cl)cc1NC(=S)N(C)N	-17	·	3	16	-1
C[C@@H]1CN([C@H](C)CO)C(=O)c2cccc(NC(=O)Nc3ccc(F)cc3)c2O[C@H]1CN(C)C(=O)NC1CCCCC1	-3[16.7 µM]	66*	-5	-3	4
O=C(Nc1nc(-c2ccc([N+](=O)[O-])cc2)cs1)C1=COCCO1	-6	0	1	-11	42*
CC(=O)Nc1cccc2c1O[C@@H](CN(C)C(C)=O)[C@H](C)CN(C)C2=O	·	·	·	0	·
C[C@@H]1CN([C@@H](C)CO)C(=O)c2cc(NS(=O)(=O)c3cn(C)cn3)ccc2O[C@@H](C)CCCCO[C@H]1CN(C)C	-1[16.7 µM]	·	98*	·	-1
CC(C)NC(=O)N(C)C[C@H]1Oc2ccc(NS(=O)(=O)c3cccs3)cc2CC(=O)N([C@@H](C)CO)C[C@@H]1C	14[16.7 µM]	-8	11	6	18
COc1ccc(N/N=C(\C#N)C(=O)NCCc2ccc(OC)c(OC)c2)cc1	·	2	·	-38*	-4
